Measurements as given in ChEMBL document CHEMBL1287802, “Convergent synthesis of fluorescence-labeled probes of Annonaceous acetogenins and visualization of their cell distribution” (Bioorg Med Chem, 2010).

Columns and labels:
Format in all cases: functional
OVCAR-5 = experiment: Growth inhibition of human OVCAR5 cells after 48 hrs by sulforhodamine B assay; details: OVCAR-5, 48 h
Outline: (§1)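 Tested in the JFCR39 panel of 39 human cancer cell lines. Cells were exposed to compound for 48 h, and growth was measured as the change in total cellular protein by sulforhodamine B colorimetry. GI50 (molar concentration for 50% growth inhibition) was calculated by a previously reported method. Fingerprints were plotted as log differences of each line's GI50 from the panel mean.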

SF-539 = experiment: Growth inhibition of human SF539 cells after 48 hrs by sulforhodamine B assay; details: SF-539, 48 h; outline: as §1
DMS-273 = experiment: Growth inhibition of human DMS273 cells after 48 hrs by sulforhodamine B assay; details: DMS-273, 48 h; outline: as §1
[1] = Growth inhibition of human MDA-MB-23 cells after 48 hrs by sulforhodamine B assay; details: MDA-MB-23, 48 h, read-out: pGI50 (converted); outline: as §1
HCT-116 = experiment: Growth inhibition of human HCT116 cells after 48 hrs by sulforhodamine B assay; details: HCT-116, 48 h; outline: as §1
OVCAR-3 = experiment: Growth inhibition of human OVCAR-3 cells after 48 hrs by sulforhodamine B assay; details: OVCAR-3, 48 h; outline: as §1
MKN-45 = experiment: Growth inhibition of human MKN45 cells after 48 hrs by sulforhodamine B assay; details: MKN-45, 48 h; outline: as §1
[2] = Growth inhibition of human RXF631L cells after 48 hrs by sulforhodamine B assay; details: RXF 631, 48 h; outline: as §1
DMS-114 = experiment: Growth inhibition of human DMS114 cells after 48 hrs by sulforhodamine B assay; details: DMS-114, 48 h; outline: as §1
SF-295 = experiment: Growth inhibition of human SF295 cells after 48 hrs by sulforhodamine B assay; details: SF-295, 48 h; outline: as §1
MCF7 = experiment: Growth inhibition of human MCF7 cells after 48 hrs by sulforhodamine B assay; details: MCF7, 48 h; outline: as §1
DU-145 = experiment: Growth inhibition of human DU145 cells after 48 hrs by sulforhodamine B assay; details: DU-145, 48 h, read-out: pGI50 (converted); outline: as §1
SF-268 = experiment: Growth inhibition of human SF268 cells after 48 hrs by sulforhodamine B assay; details: SF-268, 48 h; outline: as §1
U-251 = experiment: Growth inhibition of human U251 cells after 48 hrs by sulforhodamine B assay; details: U-251, 48 h; outline: as §1
St-4 = experiment: Growth inhibition of human St-4 cells after 48 hrs by sulforhodamine B assay; details: St-4, 48 h; outline: as §1
OVCAR-4 = experiment: Growth inhibition of human OVCAR4 cells after 48 hrs by sulforhodamine B assay; details: OVCAR-4, 48 h; outline: as §1
SNB-78 = experiment: Growth inhibition of human SNB78 cells after 48 hrs by sulforhodamine B assay; details: SNB-78, 48 h; outline: as §1
[3] = Growth inhibition of human HBC4 cells after 48 hrs by sulforhodamine B assay; details: HBC4, 48 h; outline: as §1
MKN-28 = experiment: Growth inhibition of human MKN28 cells after 48 hrs by sulforhodamine B assay; details: MKN-28, 48 h; outline: as §1
NCI-H23 = experiment: Growth inhibition of human NCI-H23 cells after 48 hrs by sulforhodamine B assay; details: NCI-H23, 48 h; outline: as §1
PC-3 = experiment: Growth inhibition of human PC3 cells after 48 hrs by sulforhodamine B assay; details: PC-3, 48 h; outline: as §1
[4] = Growth inhibition of human MKN1 cells after 48 hrs by sulforhodamine B assay; details: MKN-1, 48 h; outline: as §1
HT-29 = experiment: Growth inhibition of human HT-29 cells after 48 hrs by sulforhodamine B assay; details: HT-29, 48 h; outline: as §1
A549 = experiment: Growth inhibition of human A549 cells after 48 hrs by sulforhodamine B assay; details: A549, 48 h; outline: as §1
NCI-H226 = experiment: Growth inhibition of human NCI-H226 cells after 48 hrs by sulforhodamine B assay; details: NCI-H226, 48 h; outline: as §1
OVCAR-8 = experiment: Growth inhibition of human OVCAR8 cells after 48 hrs by sulforhodamine B assay; details: OVCAR-8, 48 h; outline: as §1
NCI-H460 = experiment: Growth inhibition of human NCI-H460 cells after 48 hrs by sulforhodamine B assay; details: NCI-H460, 48 h; outline: as §1
NCI-H522 = experiment: Growth inhibition of human NCI-H522 cells after 48 hrs by sulforhodamine B assay; details: NCI-H522, 48 h; outline: as §1
SK-OV-3 = experiment: Growth inhibition of human SKOV3 cells after 48 hrs by sulforhodamine B assay; details: SK-OV-3, 48 h; outline: as §1
MKN-7 = experiment: Growth inhibition of human MKN7 cells after 48 hrs by sulforhodamine B assay; details: MKN-7, 48 h; outline: as §1
MKN-74 = experiment: Growth inhibition of human MKN74 cells after 48 hrs by sulforhodamine B assay; details: MKN-74, 48 h; outline: as §1
LOX IMVI = experiment: Growth inhibition of human LOXIMVI cells after 48 hrs by sulforhodamine B assay; outline: as §1
HCT-15 = experiment: Growth inhibition of human HCT15 cells after 48 hrs by sulforhodamine B assay; details: HCT-15, 48 h; outline: as §1
ACHN = experiment: Growth inhibition of human ACHN cells after 48 hrs by sulforhodamine B assay; outline: as §1
KM12 = experiment: Growth inhibition of human KM12 cells after 48 hrs by sulforhodamine B assay; details: KM12, 48 h; outline: as §1
HCC 2998 = experiment: Growth inhibition of human HCC2998 cells after 48 hrs by sulforhodamine B assay; details: HCC 2998, 48 h, read-out: pGI50 (converted); outline: as §1
[5] = Growth inhibition of human HBC5 cells after 48 hrs by sulforhodamine B assay; details: HBC5, 48 h; outline: as §1
SNB-75 = experiment: Growth inhibition of human SNB75 cells after 48 hrs by sulforhodamine B assay; details: SNB-75, 48 h; outline: as §1
[6] = Growth inhibition of human BSY1 cells after 48 hrs by sulforhodamine B assay; details: BSY-1, 48 h; outline: as §1

With `CCCCCCCCCCCC[C@@H](O)[C@H]1CC[C@H]([C@H](O)CCCCCCCCCCCCC2=C[C@H](C)OC2=O)O1` [REL-SOLAMIN] the GI50 (OVCAR-5) was over 100 µM, the GI50 (SF-539) was over 100 µM and the GI50 (DMS-273) was over 100 µM. For the same compound, the GI50 [1] was over 100 µM, the GI50 (HCT-116) was over 100 µM and the GI50 (OVCAR-3) was over 100 µM. The GI50 (MKN-45) was over 100 µM, the GI50 [2] was over 100 µM and the GI50 (DMS-114) was 4.37 µM. It also gave a GI50 (SF-295) of over 100 µM, a GI50 (MCF7) of 70.8 µM and a GI50 (DU-145) of over 100 µM. For the same compound, the GI50 (SF-268) was over 100 µM, the GI50 (U-251) was over 100 µM and the GI50 (St-4) was over 100 µM. It also gave a GI50 (OVCAR-4) of over 100 µM, a GI50 (SNB-78) of over 100 µM and a GI50 [3] of over 100 µM. The GI50 (MKN-28) was 14.1 µM, the GI50 (NCI-H23) was 72.4 µM and the GI50 (PC-3) was over 100 µM. It also gave a GI50 [4] of over 100 µM, a GI50 (HT-29) of over 100 µM and a GI50 (A549) of over 100 µM. The GI50 (NCI-H226) was over 100 µM, the GI50 (OVCAR-8) was over 100 µM and the GI50 (NCI-H460) was over 100 µM. The GI50 (NCI-H522) was 57.5 µM, the GI50 (SK-OV-3) was over 100 µM and the GI50 (MKN-7) was 12.9 µM. For the same compound, the GI50 (MKN-74) was over 100 µM, the GI50 (LOX IMVI) was 29.5 µM and the GI50 (HCT-15) was over 100 µM. For the same compound, the GI50 (ACHN) was over 100 µM, the GI50 (KM12) was over 100 µM and the GI50 (HCC 2998) was over 100 µM. For the same compound, the GI50 [5] was over 100 µM, the GI50 (SNB-75) was over 100 µM and the GI50 [6] was over 100 µM.
